Legend:
Conditions in all cases: Homo sapiens
[1] = system: MT4; test: Cytotoxicity was evaluated in vitro on MT-4 cells; assay type: functional
Summary of the method: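 Uninfected MT4 cells incubated 5 days at 37 °C with various concentrations of galactolipid in DPBS. Proliferation and viability read by colorimetric MTT assay.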

[2] = system: CEM-SS; test: Cytotoxicity was evaluated in vitro on CEM-SS cells; assay type: functional
[3] = system: MT4; test: Anti-HIV-1 activity evaluated in vitro on MT-4 cells; assay type: functional, cell-based
Summary of the method: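 MT4 cells (RPMI, 10% fetal calf serum) infected with HIV-1 IIIB at a dose killing 90% of cells by day 5. Compounds in DPBS added after viral adsorption. Protection from the viral cytopathic effect read by MTT viability assay. IC50 derived from curves of protection percentage against drug concentration.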

[4] = system: CEM-SS; test: Anti-HIV-1 activity evaluated in vitro on CEM-SS cells; assay type: functional, cell-based
Summary of the method: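 CEM-SS cells (RPMI, 10% fetal calf serum) infected with HIV-1 LAI grown in CEM-SS cells. Galactolipids in DPBS (or as phospholipid/cholesterol liposomes) added after viral adsorption. After 5 days, reverse transcriptase activity in supernatant measured, and inhibition calculated against untreated infected cells. IC50 taken from median-effect plot of dose-effect data. Triplicate per concentration, experiment repeated twice.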

IC50 [4] [µM]	Compound	CC50 [1] [µM]	CC50 [2] [µM]	IC50 [3] [µM]
> 100	NC(CO[C@@H]1O[C@H](CO)[C@H](O)[C@H](O)[C@H]1O)C(=O)NCCCCCCCCCCCC(=O)O (stereo not given in full)	> 100	> 100	> 100
32	CCCCCCCCCCCCCC(=O)NCC(NC(=O)CCCCCCCCCCCCC)C(=O)NCCN(CCNC(=O)C(O)C(O)C(O[C@@H]1O[C@H](CO)[C@H](O)[C@H](O)C1O)C(O)CO)CCNC(=O)C(O)C(O)C(O[C@@H]1O[C@H](CO)[C@H](O)[C@H](O)[C@H]1O)C(O)CO (stereo not given in full)	38	44	33
50	CCCCCCCCCCCCCCNC(=O)C(CO[C@@H]1O[C@H](CO)[C@H](O)[C@H](O)[C@H]1O)NC(=O)CCC(=O)NCCS(=O)(=O)O (stereo not given in full)	> 100	> 100	> 100
> 100	CCCCCCCCCCCCCCNC(=O)C(CO[C@@H]1O[C@H](CO)[C@H](O)[C@H](O)[C@H]1O)NP(=O)(O)OC (stereo not given in full)	> 100	> 100	> 100
> 18	O=C(O)CCCCCCCCCCC(=O)N(CCCCCCCC(F)(F)C(F)(F)C(F)(F)C(F)(F)C(F)(F)C(F)(F)C(F)(F)C(F)(F)F)CCO[C@@H]1O[C@H](CO)[C@H](O)[C@H](O)[C@H]1O	> 18	> 18	> 18
> 100	CCCCCCCCCCCCCC(=O)NCC(NC(=O)CCCCCCCCCCCCC)C(=O)NCCNC(=O)C(O)C(O)C(O[C@@H]1O[C@H](CO)[C@H](O)[C@H](O)[C@H]1O)C(O)CO (stereo not given in full)	> 100	> 100	> 100
> 100	CCCCCCCCCCCCCCNC(=O)C(CO[C@@H]1O[C@H](CO)[C@H](O)[C@H](O)[C@H]1O)NC(=O)CCCCCCCCCCC(=O)O (stereo not given in full)	> 100	> 100	> 100
> 100	CCCCCCCCCCCCCCNC(=O)C(CO[C@@H]1O[C@H](CO)[C@H](O)[C@H](O)[C@H]1O)NC(=O)CCC(=O)O (stereo not given in full)	> 100	> 100	> 100
40	NC(CO[C@@H]1O[C@H](CO)[C@H](O)[C@H](O)[C@H]1O)C(=O)NCCCCCCCCCCCC(F)(F)C(F)(F)C(F)(F)C(F)(F)C(F)(F)C(F)(F)F (stereo not given in full)	–	–	–
> 100	CCCCCCCCCCCCCC(=O)NC(CO[C@@H]1O[C@H](CO)[C@H](O)[C@H](O)[C@H]1O)C(=O)NCCO (stereo not given in full)	> 100	> 100	> 100
> 100	O=C(O)CCCCCCCCCCCNC(=O)C(CO[C@@H]1O[C@H](CO)[C@H](O)[C@H](O)[C@H]1O)NC(=O)CCC(=O)O (stereo not given in full)	> 100	> 100	> 100
60	CCCCCCCCCCCCCCNC(=O)C(N)CO[C@@H]1O[C@H](CO)[C@H](O)[C@H](O)[C@H]1O (stereo not given in full)	–	–	–
20	CCCCCCCCCCCCCC(=O)NC(CO[C@@H]1O[C@H](CO)[C@H](O)[C@H](O)[C@H]1O)C(=O)O (stereo not given in full)	> 100	> 100	> 100
10	CCCCCCCCCCCCCC(=O)NC(CO[C@@H]1O[C@H](CO)[C@H](O)[C@H](O)[C@H]1O)C(=O)NCCOS(=O)(=O)O (stereo not given in full)	> 100	> 100	20

From ChEMBL document CHEMBL1134517, “Amphiphilic anionic analogues of galactosylceramide: synthesis, anti-HIV-1 activity, and gp120 binding” (J Med Chem, 2001)
